In ChEMBL document CHEMBL1133717, “Soft drugs. 12. Design, synthesis, and evaluation of soft bufuralol analogues” (J Med Chem, 2000):

Assays:
Type in all cases: ADME
[1] = Half-life in rat blood evaluated by enzymatic hydrolysis
In short: (§1)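 Incubation in fresh heparinized male Sprague-Dawley rat blood (used within 30 min) at 37.0 ± 0.1 °C, compound added in methanol at 1:10. Timed samples were quenched in cold methanol and centrifuged; the supernatant (12 µM final) was analysed by HPLC for ester and acid metabolite.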

[2] = Half-life was evaluated by chemical hydrolysis
In short: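 pH 12.0 buffer (0.01 N NaOH, isotonic phosphate 0.5 mM) at 37.0 ± 0.1 °C, with an initial ester concentration of 120 µM. Timed samples were quenched 1:10 in cold methanol (12 µM final) and analysed by HPLC. The pseudo-first-order rate constant came from a linear regression of ln(peak area) versus time, and the half-life was derived from it.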

[3] = species on record: Rattus norvegicus; test: Evaluation of apparent pseudo-first-order hydrolytic rate constant(k) by enzymatic hydrolysis in rat blood at 37+/-0.1 degree Centigrade
In short: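 Freshly drawn heparinized blood from male Sprague-Dawley rats, used within 30 min. Compound in methanol (0.1 mL) was mixed with blood (0.9 mL) at 37.0 ± 0.1 °C. Timed aliquots were mixed with cold methanol, frozen and centrifuged (24 000 rpm, 3 min), giving a final sample concentration of 12 µM. Ester loss was followed by HPLC of the supernatant, and the pseudo-first-order k was obtained from ln(peak area) versus time.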

[4] = Evaluated for apparent pseudo first-order hydrolytic rate constant(K) in chemical hydrolysis
[5] = Half-life in rat blood; evaluated by enzymatic hydrolysis; in short: as §1

half-life [1] | half-life [2] | k [3] | k [4] | half-life [5] | SMILES
99 min | 75.7 min | 0.007 min⁻¹ | 0.091 min⁻¹ | – | CC(C)(C)NCC(O)c1cc2cccc(CC(=O)OC(C)(C)C)c2o1 (centres undefined)
– | 8.2 min | – | 0.084 min⁻¹ | < 0.15 min | CCOC(=O)Cc1cccc2cc(C(O)CNC(C)(C)C)oc12 (centres undefined)
< 0.15 min | 7.2 min | – | 0.096 min⁻¹ | – | COC(=O)Cc1cccc2cc(C(O)CNC(C)(C)C)oc12 (centres undefined)
< 0.15 min | 150 min | – | 0.0016 min⁻¹ | – | CC(C)(C)NCC(O)c1cc2cccc(CC(=O)OCCC34C[C@H]5C[C@@H](C3)C[C@@H](C4)C5)c2o1 (some centres undefined)
16.6 min | 45.7 min | 0.0417 min⁻¹ | 0.015 min⁻¹ | – | CC(C)OC(=O)Cc1cccc2cc(C(O)CNC(C)(C)C)oc12 (centres undefined)
< 0.15 min | 25 min | – | 0.027 min⁻¹ | – | CSCOC(=O)Cc1cccc2cc(C(O)CNC(C)(C)C)oc12 (centres undefined)
6.2 min | 15.2 min | 0.111 min⁻¹ | 0.045 min⁻¹ | – | CC(C)(C)NCC(O)c1cc2cccc(CC(=O)OC3CCCCC3)c2o1 (centres undefined)
